ChEMBL document CHEMBL3227952, “Potential organ- or tumor-imaging agents. 18. Radioiodinated diamines and bisquaternaries” (J Med Chem, 1979)

What was measured:
[1] = tested on: Heart; assay: Drug uptake in Sprague-Dawley rat heart at 11.9 to 12.1 uCi, iv after 0.5 hrs by liquid scintillation counting; type: ADME, organism-based; settings: in vivo
[2] = tested on: Blood; assay: Drug uptake in Sprague-Dawley rat blood at 11.9 to 12.1 uCi, iv after 2 hrs by liquid scintillation counting; type: ADME, organism-based; settings: in vivo
[3] = tested on: Kidney; assay: Drug uptake in Sprague-Dawley rat kidney at 11.9 to 12.1 uCi, iv after 0.5 hrs by liquid scintillation counting; type: ADME, organism-based; settings: in vivo
[4] = tested on: Lung; assay: Drug uptake in Sprague-Dawley rat lung at 11.9 to 12.1 uCi, iv after 2 hrs by liquid scintillation counting; type: ADME, organism-based; settings: in vivo, in the assay text read “gamma counting” for “liquid scintillation counting”
In short: (§1)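 Five rats per time point were exsanguinated under ether. Organs were excised, rinsed, blotted and weighed. Duplicate samples were counted in a well-scintillation gamma counter (87% efficiency). Results are % administered dose/g, mean ± SEM.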

[5] = tested on: Thyroid gland; assay: Drug uptake in Sprague-Dawley rat thyroid at 11.9 to 12.1 uCi, iv after 2 hrs by liquid scintillation counting; type: ADME, organism-based; settings: in vivo, in the assay text read “well-scintillation gamma counting” for “liquid scintillation counting”; in short: as §1
[6] = tested on: Adrenal; assay: Drug uptake in Sprague-Dawley rat adrenal at 11.9 to 12.1 uCi, iv after 0.5 hrs by liquid scintillation counting; type: ADME, organism-based, Adrenal gland; settings: in vivo
[7] = tested on: Adrenal; assay: Drug uptake in Sprague-Dawley rat adrenal at 11.9 to 12.1 uCi, iv after 2 hrs by liquid scintillation counting; type: ADME, organism-based, Adrenal gland; settings: in vivo
In short: (§2)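 Dosing was by tail vein under ether. Five rats were killed by exsanguination at each time. Organs were rinsed, blotted and weighed, with duplicate samples in cellulose acetate capsules. Samples were counted in a well-scintillation gamma counter at 87% efficiency. Results are % administered dose/g, mean ± SEM.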

[8] = Drug uptake in Sprague-Dawley rat ventral prostate at 11.9 to 12.1 uCi, iv after 2 hrs by liquid scintillation counting; type: ADME, organism-based, Prostate gland; settings: in vivo; in short: as §1
[9] = tested on: Brain; assay: Drug uptake in Sprague-Dawley rat brain at 11.9 to 12.1 uCi, iv after 2 hrs by liquid scintillation counting; type: ADME, organism-based; settings: in vivo
[10] = tested on: Liver; assay: Drug uptake in Sprague-Dawley rat liver at 11.9 to 12.1 uCi, iv after 0.5 hrs by liquid scintillation counting; type: ADME, organism-based; settings: in vivo; in short: as §1
[11] = Drug uptake in Sprague-Dawley rat dorsolateral prostate at 11.9 to 12.1 uCi, iv after 0.5 hrs by liquid scintillation counting; type: ADME, organism-based, Prostate gland; settings: in vivo
[12] = tested on: Brain; assay: Drug uptake in Sprague-Dawley rat brain at 11.9 to 12.1 uCi, iv after 0.5 hrs by liquid scintillation counting; type: ADME, organism-based; settings: in vivo
[13] = tested on: Liver; assay: Drug uptake in Sprague-Dawley rat liver at 11.9 to 12.1 uCi, iv after 2 hrs by liquid scintillation counting; type: ADME, organism-based; settings: in vivo, in the assay text read “gamma counting” for “liquid scintillation counting”; in short: as §1
[14] = tested on: Spleen; assay: Drug uptake in Sprague-Dawley rat spleen at 11.9 to 12.1 uCi, iv after 0.5 hrs by liquid scintillation counting; type: ADME, organism-based; settings: in vivo
[15] = tested on: Blood; assay: Drug uptake in Sprague-Dawley rat blood at 11.9 to 12.1 uCi, iv after 0.5 hrs by liquid scintillation counting; type: ADME, organism-based; settings: in vivo
[16] = tested on: Spleen; assay: Drug uptake in Sprague-Dawley rat spleen at 11.9 to 12.1 uCi, iv after 2 hrs by liquid scintillation counting; type: ADME, organism-based; settings: in vivo, in the assay text read “well-scintillation gamma counting” for “liquid scintillation counting”; in short: as §1
[17] = Drug uptake in Sprague-Dawley rat dorsolateral prostate at 11.9 to 12.1 uCi, iv after 2 hrs by liquid scintillation counting; type: ADME, organism-based, Prostate gland; settings: in vivo
[18] = Drug uptake in Sprague-Dawley rat ventral prostate at 11.9 to 12.1 uCi, iv after 0.5 hrs by liquid scintillation counting; type: ADME, organism-based, Prostate gland; settings: in vivo
[19] = tested on: Pituitary gland; assay: Drug uptake in Sprague-Dawley rat pituitary at 11.9 to 12.1 uCi, iv after 0.5 hrs by liquid scintillation counting; type: ADME, organism-based; settings: in vivo
[20] = tested on: Pancreas; assay: Drug uptake in Sprague-Dawley rat pancreas at 11.9 to 12.1 uCi, iv after 2 hrs by liquid scintillation counting; type: ADME, organism-based; settings: in vivo, in the assay text read “well-scintillation gamma counting” for “liquid scintillation counting”; in short: as §1
[21] = Drug uptake in Sprague-Dawley rat bone marrow at 11.9 to 12.1 uCi, iv after 0.5 hrs by liquid scintillation counting; type: ADME, organism-based; settings: in vivo; in short: as §2
[22] = tested on: Pituitary gland; assay: Drug uptake in Sprague-Dawley rat pituitary at 11.9 to 12.1 uCi, iv after 2 hrs by liquid scintillation counting; type: ADME, organism-based; settings: in vivo, in the assay text read “well-scintillation gamma counting” for “liquid scintillation counting”; in short: as §1
[23] = tested on: Lung; assay: Drug uptake in Sprague-Dawley rat lung at 11.9 to 12.1 uCi, iv after 0.5 hrs by liquid scintillation counting; type: ADME, organism-based; settings: in vivo
[24] = Drug uptake in Sprague-Dawley rat diaphragm at 11.9 to 12.1 uCi, iv after 2 hrs by liquid scintillation counting; type: ADME, organism-based; settings: in vivo
[25] = tested on: Pancreas; assay: Drug uptake in Sprague-Dawley rat pancreas at 11.9 to 12.1 uCi, iv after 0.5 hrs by liquid scintillation counting; type: ADME, organism-based; settings: in vivo; in short: as §1
[26] = Drug uptake in Sprague-Dawley rat bone marrow at 11.9 to 12.1 uCi, iv after 2 hrs by liquid scintillation counting; type: ADME, organism-based; settings: in vivo
[27] = tested on: Duodenum; assay: Drug uptake in Sprague-Dawley rat duodenum at 11.9 to 12.1 uCi, iv after 2 hrs by liquid scintillation counting; type: ADME, organism-based; settings: in vivo, in the assay text read “gamma counting” for “liquid scintillation counting”; in short: as §2
[28] = tested on: Heart; assay: Drug uptake in Sprague-Dawley rat heart at 11.9 to 12.1 uCi, iv after 2 hrs by liquid scintillation counting; type: ADME, organism-based; settings: in vivo, in the assay text read “gamma counting” for “liquid scintillation counting”; in short: as §2
[29] = tested on: Kidney; assay: Drug uptake in Sprague-Dawley rat kidney at 11.9 to 12.1 uCi, iv after 2 hrs by liquid scintillation counting; type: ADME, organism-based; settings: in vivo, in the assay text read “gamma counting” for “liquid scintillation counting”; in short: as §1
[30] = Drug uptake in Sprague-Dawley rat diaphragm at 11.9 to 12.1 uCi, iv after 0.5 hrs by liquid scintillation counting; type: ADME, organism-based; settings: in vivo; in short: as §2
[31] = tested on: Testes; assay: Drug uptake in Sprague-Dawley rat testes at 11.9 to 12.1 uCi, iv after 0.5 hrs by liquid scintillation counting; type: ADME, organism-based, Testis; settings: in vivo; in short: as §1
[32] = tested on: Thyroid gland; assay: Drug uptake in Sprague-Dawley rat thyroid at 11.9 to 12.1 uCi, iv after 0.5 hrs by liquid scintillation counting; type: ADME, organism-based; settings: in vivo; in short: as §1
[33] = tested on: Duodenum; assay: Drug uptake in Sprague-Dawley rat duodenum at 11.9 to 12.1 uCi, iv after 0.5 hrs by liquid scintillation counting; type: ADME, organism-based; settings: in vivo
[34] = tested on: Testes; assay: Drug uptake in Sprague-Dawley rat testes at 11.9 to 12.1 uCi, iv after 2 hrs by liquid scintillation counting; type: ADME, organism-based, Testis; settings: in vivo, in the assay text read “well-scintillation gamma counting” for “liquid scintillation counting”; in short: as §1

Drug uptake [1]: 0.367 % ID/g
Drug uptake [2]: 0.038 % ID/g
Drug uptake [3]: 3.598 % ID/g
Drug uptake [4]: 1.065 % ID/g
Drug uptake [5]: 3.114 % ID/g
Drug uptake [6]: 2.287 % ID/g
Drug uptake [7]: 1.84 % ID/g
Drug uptake [8]: 0.588 % ID/g
Drug uptake [9]: 1.255 % ID/g
Drug uptake [10]: 1.069 % ID/g
Drug uptake [11]: 0.657 % ID/g
Drug uptake [12]: 1.791 % ID/g
Drug uptake [13]: 1.042 % ID/g
Drug uptake [14]: 1.402 % ID/g
Drug uptake [15]: 0.05 % ID/g
Drug uptake [16]: 1.511 % ID/g
Drug uptake [17]: 0.614 % ID/g
Drug uptake [18]: 0.673 % ID/g
Drug uptake [19]: 0.899 % ID/g
Drug uptake [20]: 0.349 % ID/g
Drug uptake [21]: 0.483 % ID/g
Drug uptake [22]: 0.684 % ID/g
Drug uptake [23]: 1.993 % ID/g
Drug uptake [24]: 0.114 % ID/g
Drug uptake [25]: 0.737 % ID/g
Drug uptake [26]: 0.569 % ID/g
Drug uptake [27]: 0.349 % ID/g
Drug uptake [28]: 0.174 % ID/g
Drug uptake [29]: 2.225 % ID/g
Drug uptake [30]: 0.241 % ID/g
Drug uptake [31]: 0.154 % ID/g
Drug uptake [32]: 5.001 % ID/g
Drug uptake [33]: 1.053 % ID/g
Drug uptake [34]: 0.163 % ID/g
SMILES: CN(C)Cc1ccc(CN(C)C)c([125I])c1
